According to ChEMBL document CHEMBL3627671, “Novel derivatives of nitro-substituted salicylic acids: Synthesis, antimicrobial activity and cytotoxicity” (Bioorg Med Chem, 2015):
≈ marks a conversion by molar mass, not a printed value.

Tests used:
Format in all cases: functional
[1] = test system: Mycobacterium kansasii; assay: Antimycobacterial activity against Mycobacterium kansasii 235/80 after 21 days; details: 235/80, 504 h
In short: (§1)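 Šula's semisynthetic medium micromethod at 37 °C, read after 7, 14 and 21 days. The 1.0 McFarland suspension was diluted 10^-4. MIC determined. 6509/96 is a clinical isolate.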

[2] = test system: Staphylococcus epidermidis; assay: Antibacterial activity against Staphylococcus epidermidis H 6966/08 after 48 hrs by microdilution broth method; details: H 6966/08, 48 h
In short: (§2)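 Mueller-Hinton broth microdilution (modified M07-A07), pH 7.4 (±0.2). Compounds dissolved in DMSO, tested at final 500 to 0.49 µmol/L. Inoculum in sterile water matched to 0.5 McFarland. Incubated in the dark, humid atmosphere, 35 °C, read at 24 and 48 h visually and at 540 nm. MIC taken as ≥95% growth reduction (IC95) versus control.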

[3] = test system: Aspergillus fumigatus; assay: Antifungal activity against Aspergillus fumigatus 231 after 48 hrs by microdilution broth method; details: Aspergillus fumigatus, 231, 48 h
In short: (§3)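 CLSI M27-A3 broth microdilution in RPMI 1640 with glutamine, buffered to pH 7.0 with MOPS; DMSO diluent. Yeast inoculum 5 × 10^3 ± 0.2 CFU/mL. Moulds grown on Sabouraud agar 3–10 days before spore harvest, final inoculum 0.5-5 × 10^4 CFU/mL, checked in a Bürker chamber. Incubated dark, humid, 35 °C, read at 24 and 48 h visually and at 540 nm. MIC taken as ≥80% (yeasts) or ≥50% (filamentous) growth reduction versus control.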

[4] = test system: Nakaseomyces glabratus; assay: Antifungal activity against Candida glabrata 20/I after 48 hrs by microdilution broth method; in short: as §3
[5] = test system: Klebsiella pneumoniae; assay: Antibacterial activity against ESBL-positive Klebsiella pneumoniae J 14368/08 after 24 hrs by microdilution broth method; details: J 14368/08, 24 h; in short: as §2
[6] = test system: Mycobacterium avium; assay: Antimycobacterial activity against Mycobacterium avium 330/80 after 14 days; details: 330/80, 336 h
[7] = test system: Trichosporon asahii; assay: Antifungal activity against Trichosporon asahii 1188 after 24 hrs by microdilution broth method; details: Trichosporon asahii, 1188, 24 h; in short: as §3
[8] = test system: Staphylococcus epidermidis; assay: Antibacterial activity against Staphylococcus epidermidis H 6966/08 after 24 hrs by microdilution broth method; details: H 6966/08, 24 h; in short: as §2
[9] = test system: Mycobacterium kansasii; assay: Antimycobacterial activity against Mycobacterium kansasii 235/80 after 7 days; details: 235/80, 168 h; in short: as §1
[10] = test system: Staphylococcus aureus; assay: Antibacterial activity against Staphylococcus aureus CCM 4516/08 after 48 hrs by microdilution broth method; details: CCM 4516/08, 48 h
[11] = test system: Enterococcus sp.; assay: Antibacterial activity against Enterococcus sp. J 14365/08 after 48 hrs by microdilution broth method; details: J 14365/08, 48 h; in short: as §2
[12] = test system: Aspergillus fumigatus; assay: Antifungal activity against Aspergillus fumigatus 231 after 24 hrs by microdilution broth method; details: Aspergillus fumigatus, 231, 24 h; in short: as §3
[13] = test system: Staphylococcus aureus; assay: Antibacterial activity against Staphylococcus aureus CCM 4516/08 after 24 hrs by microdilution broth method; details: CCM 4516/08, 24 h
[14] = test system: Trichophyton mentagrophytes; assay: Antifungal activity against Trichophyton mentagrophytes 445 after 24 hrs by microdilution broth method; details: Trichophyton mentagrophytes, 445, 24 h
[15] = test system: Pseudomonas aeruginosa; assay: Antibacterial activity against Pseudomonas aeruginosa CCM 1961 after 48 hrs by microdilution broth method; details: CCM 1961, 48 h; in short: as §2
[16] = test system: Pichia kudriavzevii; assay: Antifungal activity against Candida krusei E28 after 48 hrs by microdilution broth method; details: E28, 48 h; in short: as §3
[17] = test system: Klebsiella pneumoniae; assay: Antibacterial activity against ESBL-positive Klebsiella pneumoniae J 14368/08 after 48 hrs by microdilution broth method; details: J 14368/08, 48 h; in short: as §2
[18] = test system: Candida tropicalis; assay: Antifungal activity against Candida tropicalis 156 after 48 hrs by microdilution broth method; details: Candida tropicalis, 156, 48 h; in short: as §3
[19] = test system: Mycobacterium kansasii; assay: Antimycobacterial activity against Mycobacterium kansasii 6509/96 after 7 days; details: 6509/96, 168 h; in short: as §1
[20] = test system: Enterococcus sp.; assay: Antibacterial activity against Enterococcus sp. J 14365/08 after 24 hrs by microdilution broth method; details: J 14365/08, 24 h; in short: as §2
[21] = test system: Mycobacterium kansasii; assay: Antimycobacterial activity against Mycobacterium kansasii 6509/96 after 21 days; details: 6509/96, 504 h; in short: as §1
[22] = test system: Trichosporon asahii; assay: Antifungal activity against Trichosporon asahii 1188 after 48 hrs by microdilution broth method; details: Trichosporon asahii, 1188, 48 h; in short: as §3
[23] = test system: Lichtheimia corymbifera; assay: Antifungal activity against Absidia corymbifera 272 after 24 hrs by microdilution broth method; details: Lichtheimia corymbifera, 272, 24 h; in short: as §3
[24] = test system: Mycobacterium tuberculosis; assay: Antimycobacterial activity against Mycobacterium tuberculosis H37Rv 331/88 after 14 days; details: H37Rv 331/88, 336 h
[25] = test system: Escherichia coli; assay: Antibacterial activity against Escherichia coli CCM4517 after 48 hrs by microdilution broth method; details: CCM4517, 48 h; in short: as §2
[26] = test system: Escherichia coli; assay: Antibacterial activity against Escherichia coli CCM4517 after 24 hrs by microdilution broth method; details: CCM4517, 24 h; in short: as §2
[27] = test system: Candida albicans; assay: Antifungal activity against Candida albicans ATCC 44859 after 24 hrs by microdilution broth method; details: ATCC 44859, 24 h; in short: as §3
[28] = test system: Lichtheimia corymbifera; assay: Antifungal activity against Absidia corymbifera 272 after 48 hrs by microdilution broth method; details: Lichtheimia corymbifera, 272, 48 h; in short: as §3
[29] = test system: Klebsiella pneumoniae; assay: Antibacterial activity against Klebsiella pneumoniae D 11750/08 after 24 hrs by microdilution broth method; details: D 11750/08, 24 h; in short: as §2
[30] = test system: Pichia kudriavzevii; assay: Antifungal activity against Candida krusei E28 after 24 hrs by microdilution broth method; details: E28, 24 h; in short: as §3
[31] = test system: Candida tropicalis; assay: Antifungal activity against Candida tropicalis 156 after 24 hrs by microdilution broth method; details: Candida tropicalis, 156, 24 h; in short: as §3
[32] = test system: Mycobacterium kansasii; assay: Antimycobacterial activity against Mycobacterium kansasii 235/80 after 14 days; details: 235/80, 336 h; in short: as §1
[33] = test system: Staphylococcus aureus; assay: Antibacterial activity against methicillin-resistant Staphylococcus aureus H 5996/08 after 48 hrs by microdilution broth method; details: H 5996/08, 48 h
[34] = test system: Mycobacterium tuberculosis; assay: Antimycobacterial activity against Mycobacterium tuberculosis H37Rv 331/88 after 21 days; details: H37Rv 331/88, 504 h
[35] = test system: Klebsiella pneumoniae; assay: Antibacterial activity against Klebsiella pneumoniae D 11750/08 after 48 hrs by microdilution broth method; details: D 11750/08, 48 h; in short: as §2
[36] = test system: Staphylococcus aureus; assay: Antibacterial activity against methicillin-resistant Staphylococcus aureus H 5996/08 after 24 hrs by microdilution broth method; details: H 5996/08, 24 h
[37] = test system: Nakaseomyces glabratus; assay: Antifungal activity against Candida glabrata 20/I after 24 hrs by microdilution broth method; in short: as §3
[38] = test system: Mycobacterium avium; assay: Antimycobacterial activity against Mycobacterium avium 330/80 after 21 days; details: 330/80, 504 h
[39] = test system: Mycobacterium kansasii; assay: Antimycobacterial activity against Mycobacterium kansasii 6509/96 after 14 days; details: 6509/96, 336 h; in short: as §1
[40] = test system: Trichophyton mentagrophytes; assay: Antifungal activity against Trichophyton mentagrophytes 445 after 48 hrs by microdilution broth method; details: Trichophyton mentagrophytes, 445, 48 h
[41] = test system: Pseudomonas aeruginosa; assay: Antibacterial activity against Pseudomonas aeruginosa CCM 1961 after 24 hrs by microdilution broth method; details: CCM 1961, 24 h; in short: as §2
[42] = test system: Candida albicans; assay: Antifungal activity against Candida albicans ATCC 44859 after 48 hrs by microdilution broth method; details: ATCC 44859, 48 h; in short: as §3

`O=C(Nc1ccc([N+](=O)[O-])c(C(F)(F)F)c1)c1cc([N+](=O)[O-])ccc1O` showed an MIC [1] of 125 µM (≈ 46.4 µg/mL), an MIC [2] of 125 µM (≈ 46.4 µg/mL) and an MIC [3] of over 500 µM. It also gave an MIC [4] of over 500 µM, an MIC [5] of over 500 µM and an MIC [6] of 125 µM (≈ 46.4 µg/mL). It also gave an MIC [7] of over 500 µM, an MIC [8] of 125 µM (≈ 46.4 µg/mL) and an MIC [9] of 32 µM (≈ 11.9 µg/mL). It also gave an MIC [10] of 62.5 µM (≈ 23.2 µg/mL), an MIC [11] of over 500 µM and an MIC [12] of over 500 µM. The MIC [13] was 62.5 µM (≈ 23.2 µg/mL), the MIC [14] was over 500 µM and the MIC [15] was over 500 µM. For the same compound, the MIC [16] was over 500 µM, the MIC [17] was over 500 µM and the MIC [18] was over 500 µM. The MIC [19] was 62.5 µM (≈ 23.2 µg/mL), the MIC [20] was over 500 µM and the MIC [21] was 125 µM (≈ 46.4 µg/mL). It also gave an MIC [22] of over 500 µM, an MIC [23] of over 500 µM and an MIC [24] of 32 µM (≈ 11.9 µg/mL). It also gave an MIC [25] of over 500 µM, an MIC [26] of over 500 µM and an MIC [27] of over 500 µM. It also gave an MIC [28] of over 500 µM, an MIC [29] of over 500 µM and an MIC [30] of over 500 µM. For the same compound, the MIC [31] was over 500 µM, the MIC [32] was 62.5 µM (≈ 23.2 µg/mL) and the MIC [33] was 31.2 µM (≈ 11.6 µg/mL). The MIC [34] was 32 µM (≈ 11.9 µg/mL), the MIC [35] was over 500 µM and the MIC [36] was 31.2 µM (≈ 11.6 µg/mL). For the same compound, the MIC [37] was over 500 µM, the MIC [38] was 125 µM (≈ 46.4 µg/mL) and the MIC [39] was 62.5 µM (≈ 23.2 µg/mL). It also gave an MIC [40] of over 500 µM, an MIC [41] of over 500 µM and an MIC [42] of over 500 µM.

`O=C(Nc1cccc(Cl)c1)c1ccc([N+](=O)[O-])cc1O` was tested, and the MIC [1] was 16 µM (≈ 4.68 µg/mL), the MIC [2] was 15.6 µM (≈ 4.57 µg/mL) and the MIC [3] was 125 µM (≈ 36.6 µg/mL). The MIC [4] was over 500 µM, the MIC [5] was over 500 µM and the MIC [6] was 32 µM (≈ 9.37 µg/mL). For the same compound, the MIC [7] was 62.5 µM (≈ 18.3 µg/mL), the MIC [8] was 7.81 µM (≈ 2.29 µg/mL) and the MIC [9] was 8 µM (≈ 2.34 µg/mL). The MIC [10] was 15.6 µM (≈ 4.57 µg/mL), the MIC [11] was over 500 µM and the MIC [12] was 62.5 µM (≈ 18.3 µg/mL). It also gave an MIC [13] of 7.81 µM (≈ 2.29 µg/mL), an MIC [14] of 62.5 µM (≈ 18.3 µg/mL) and an MIC [15] of over 500 µM. It also gave an MIC [16] of 125 µM (≈ 36.6 µg/mL), an MIC [17] of over 500 µM and an MIC [18] of over 500 µM. It also gave an MIC [19] of 16 µM (≈ 4.68 µg/mL), an MIC [20] of 500 µM (≈ 146 µg/mL) and an MIC [21] of 16 µM (≈ 4.68 µg/mL). It also gave an MIC [22] of 125 µM (≈ 36.6 µg/mL), an MIC [23] of 62.5 µM (≈ 18.3 µg/mL) and an MIC [24] of 8 µM (≈ 2.34 µg/mL). For the same compound, the MIC [25] was over 500 µM, the MIC [26] was over 500 µM and the MIC [27] was over 500 µM. For the same compound, the MIC [28] was 250 µM (≈ 73.2 µg/mL), the MIC [29] was over 500 µM and the MIC [30] was 62.5 µM (≈ 18.3 µg/mL). It also gave an MIC [31] of over 500 µM, an MIC [32] of 16 µM (≈ 4.68 µg/mL) and an MIC [33] of 15.6 µM (≈ 4.57 µg/mL). The MIC [34] was 16 µM (≈ 4.68 µg/mL), the MIC [35] was over 500 µM and the MIC [36] was 7.81 µM (≈ 2.29 µg/mL). For the same compound, the MIC [37] was over 500 µM, the MIC [38] was 62.5 µM (≈ 18.3 µg/mL) and the MIC [39] was 16 µM (≈ 4.68 µg/mL). The MIC [40] was 62.5 µM (≈ 18.3 µg/mL), the MIC [41] was over 500 µM and the MIC [42] was over 500 µM.
